# Shown are actives, neighbours in structure and some others; about 1.6% of the full set was active somewhere.
# PPC-1+TRAIL kill: PPC-1 cancer cell killing with TRAIL present | cell killing (% activity), % at 4 µM or 5 µM | AID 1443 | 0.41% of 220,000 active | PPC-1 cells + TRAIL, ATPLite viability luminescence;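 active = cell killing above 50% in the first pass at 4 µM, then a duplicate retest at 5 µM averaging 50% or more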;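 also: plate controls were cells with TRAIL plus DMSO for no effect and medium-only wells lacking cells for full effect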
# FLuc inhib CS: Photinus pyralis luciferase inhibition counter-screen. P08659. ATPLite firefly luciferase biochemical luminescence, 10 min. inhibition, % at 10 µM. 1.5% of 200,000 active. AID 1006;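 active = inhibition above about 50% when tested at 10 µM, limit read from the data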
# Target sequence (P08659 whole entry, looked up): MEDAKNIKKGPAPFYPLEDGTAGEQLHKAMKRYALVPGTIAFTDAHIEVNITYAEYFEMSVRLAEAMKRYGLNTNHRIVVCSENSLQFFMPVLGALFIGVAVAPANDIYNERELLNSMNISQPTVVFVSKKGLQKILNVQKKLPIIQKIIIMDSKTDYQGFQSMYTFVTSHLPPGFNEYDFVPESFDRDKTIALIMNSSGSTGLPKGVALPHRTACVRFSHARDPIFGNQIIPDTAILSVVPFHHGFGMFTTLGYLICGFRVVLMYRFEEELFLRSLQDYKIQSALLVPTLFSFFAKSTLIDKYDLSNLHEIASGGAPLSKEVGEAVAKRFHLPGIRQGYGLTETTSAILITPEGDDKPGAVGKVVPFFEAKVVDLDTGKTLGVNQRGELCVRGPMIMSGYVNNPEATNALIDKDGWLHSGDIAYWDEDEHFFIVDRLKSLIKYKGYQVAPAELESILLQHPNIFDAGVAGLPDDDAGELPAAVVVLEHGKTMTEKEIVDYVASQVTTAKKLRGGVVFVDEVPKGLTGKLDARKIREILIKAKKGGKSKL
# FLuc act counter: affects firefly luciferase, flagging false hits in luciferase stimulation screens; P08659; ATPlite luciferase biochemical, luminescence, 10 min; 0 = ATP-free wells, 1 = DMSO control; activation factor at 10 µM; 200,000 tested, under 10 active;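 active = luciferase activation factor, scaled between plate controls, of at least 2 with compound at 10 µM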
#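 Material: Luciferase/luciferin reagent mix; Doses: test compounds dosed from 2 mM stocks in 100% DMSO; Schedule: 10 min incubation after luciferase reagent addition, room temperature; Measured by: luminescence from luciferase reaction; Read-out: luminescence gain marking luciferase activators.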
# C8 TRAIL sens: sensitizes caspase-8 expressing cells to TRAIL; inhibition (viability loss, TRAIL sensitization), % at 10 µM; NB7+C8 cells + TRAIL, ATPlite viability luminescence; 1% of 360,000 active;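 active = compounds causing at least 50% loss of cell viability in the single-dose screen, relative to plate controls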
# * marks the source's active call; other numbers are inactive results; . = not tested or not shown.
SMILES,PPC-1+TRAIL kill,FLuc inhib CS,FLuc act counter,C8 TRAIL sens
Oc1ccc(C=Nc2ccc(N3CCOCC3)cc2)c(O)c1,15,78*,0.2,-11
Cc1ccc(-n2nc3c(n2)/C(=N/O)CC/C3=N\O)cc1,11,67*,0.3,37
O=C1OC(c2ccccc2)=C/C1=C/c1cccs1,8,79*,0.2,-6
CCOC(=O)c1ccc(NC(=O)c2nc[nH]c2C(=O)NCCCCCNC(=O)OC(C)(C)C)cc1,12,.,.,52*
Cc1ccc(-c2nc(-c3ccncc3)no2)c(Cl)c1,.,.,.,55*
O=C(O)c1nc(-c2ccccc2)c(C(=O)NC2CC2)[nH]1,.,.,.,-1
Cc1cc(C)c(C)c(OCC(=O)O/N=C(\N)c2ccccn2)c1,30,-2,1,2
CCOc1ccc(-n2c(SCC(=O)N3CCc4ccccc43)nnc2-c2c[nH]c3ccccc23)cc1,6,-3,1,5
O=C(Nc1nc2ccc(F)cc2s1)c1cccs1,17,50*,0.5,34
Cc1cc(/C=N/NC(=O)c2cccc([N+](=O)[O-])c2)c(C)n1-c1ccccc1,25,66*,0.3,-1
O=C(N/N=C/c1ccc(Br)o1)c1ccc2c(c1)OCCO2,23,74*,0.3,40
CCOC(=O)c1ccccc1N/C=C/C(=O)c1ccccc1,.,.,.,13
COC(=O)C[C@H]1CC[C@H](NC(=O)c2cccc(F)c2)[C@@H](CO)O1,.,.,.,-6
N/C(=N\OC(=O)c1cccs1)c1cccc([N+](=O)[O-])c1,3,87*,0.1,2
Cc1ccc(/C=C2/Sc3ccc(C(=O)NCCN4CCOCC4)cc3NC2=O)cc1,.,.,.,4
Cc1cc(NC(=O)c2ccc(Cl)cc2)cc(C)c1OCC(=O)N1CCOCC1,.,.,.,54*
O=C(Nc1ccc(F)cc1)c1nc(S(=O)(=O)Cc2ccccc2)ncc1Cl,.,.,.,92*
Cc1nc(N)nc(N)c1-c1ccc(Cl)c(Cl)c1,.,.,.,82*
Cc1ccc(/C=N/c2sc3c(c2C#N)CCCCC3)o1,-19,92*,0.1,-1
CC[C@@H](C)[C@H](CN[C@H](CNC)C(C)C)NC[C@@H](C)c1ccc(CC(C)C)cc1,.,.,.,64*
COc1ccc(-c2cc3c(=O)n(CC(=O)N4CCN(C)CC4)ncn3n2)cc1,.,.,.,59*
O=C(COc1ccccc1C(=O)Nc1ccccc1)NCCc1ccccc1,0,57*,0.4,-3
CCC(C)(C)c1ccc(OCCCC[n+]2ccccc2)c(C(C)(C)CC)c1,51*,-8,1.1,15
O=C(Nc1ncc([N+](=O)[O-])s1)c1ccc2c(c1)OCO2,.,.,.,68*
Cc1ccc(-n2nnnc2CCl)cc1,3,-4,1,-2
SMILES,PPC-1+TRAIL kill,FLuc inhib CS,FLuc act counter,C8 TRAIL sens
O=C(O)Cc1ccc2sc(-c3ccccc3)nc2c1,9,43,0.6,25
Clc1cccc(CSc2ccc(-c3ccco3)nn2)c1,25,11,0.9,6
COC(=O)C1=C(C)N(Cc2ccccc2)C(=NCc2cccc(C(F)(F)F)c2)N[C@H]1c1cccc(C(F)(F)F)c1,.,.,.,94*
CC(OC(=O)Cc1c[nH]c2ccccc12)C(=O)Nc1ccc(S(N)(=O)=O)cc1 (centres undefined),.,.,.,1
COc1c(/C=N/NC(=O)c2ccccc2O)c(CCN(C)C(C)=O)cc2c1OCO2,18,85*,0.2,-1
O=c1ccnc(SCCc2ccccc2)[nH]1,.,.,.,-9
NNc1nc(-c2ccccc2Cl)nc2sc3c(c12)CCCC3,11,82*,0.2,49
Cc1ccsc1/C=C1\CCc2ccccc2C1=O,50,92*,0.1,79*
Cc1ccc(NC(=O)c2nc(S(=O)(=O)Cc3ccccc3)ncc2Cl)cc1,.,.,.,65*
NC(=O)Cn1c(=O)n(CCC(=O)NCCSCc2ccccc2)c(=O)c2ccccc21,22,-3,1,31
CC(C)(C)OC(=O)NCc1ccc(NC(=O)c2nc[nH]c2C(=O)NCCCCCCNC(=O)c2[nH]cnc2C(=O)Nc2ccc(CNC(=O)OC(C)(C)C)cc2)cc1,.,.,.,36
Cc1ccc(C(=O)NCCn2c(N)c(C#N)c3nc4ccccc4nc32)cc1,73*,-8,1.1,-8
Cc1cccc(Cn2ncc(Cl)c(Cl)c2=O)c1,10,-10,1.1,54*
COc1ccc(/C=C(\C#N)C(=O)Nc2cccnc2)cc1,21,6,0.9,-9
C=C1CCN(CC(=O)OC)S(=O)(=O)c2ccccc21,10,.,.,-20
Cn1c2ccccc2c2ccc3c(c21)C(=O)C=CC3=O,.,.,.,29
CCCN1C=CC(=C2C(=O)c3ccccc3C2=O)C=C1,26,97*,0,91*
O=C(/C=C/c1ccc2c(c1)OCCCO2)c1ccccc1O,16,77*,0.2,39
Cc1ccc2c(c1)C1CN(C)CCC1N2C(=O)COc1ccc(N(C)C(=O)C(C)(C)C)cc1 (centres undefined),-7,-6,1.1,-3
Cc1cc(C=C2C(=O)c3ccccc3C2=O)c(C)n1-c1ccccc1,5,90*,0.1,78*
O=C(CC1Nc2ccccc2NC1=O)c1ccccc1 (centres undefined),21,54*,0.5,.
CCC1(c2ccccc2)NC(=O)N(CC(=O)NNC(=O)c2ccc(F)cc2)C1=O (centres undefined),.,.,.,-14
CC(=O)Oc1ccc(C23c4ccccc4C2(OC(C)=O)c2cc(OC(C)=O)ccc23)cc1 (centres undefined),.,.,.,7
O=C1NN(c2ccccc2)C(=O)C1=Cc1ccccc1O,.,.,.,-7
Cc1ccc(-c2cc(C(=O)N/N=C/c3cccnc3)c3ccccc3n2)cc1C,.,.,.,61*
SMILES,PPC-1+TRAIL kill,FLuc inhib CS,FLuc act counter,C8 TRAIL sens
CC(C)(C)OC(=O)NCCCCCNC(=O)c1[nH]cnc1C(=O)Nc1cc(Br)ccc1F,.,.,.,58*
COC(=O)c1ccc(N=Nc2ccccc2)cc1,11,60*,0.4,7
Cc1cc(C)c(S(=O)(=O)N(C)CC(=O)NCc2ccncc2)c(C)c1,16,-8,1.1,-6
CCCc1nc2nc(C)c(NS(=O)(=O)c3ccc(Cl)cc3)c(=O)n2[nH]1,.,.,.,0
Cc1ccccc1NC(=O)c1ccc2c(O)c(S(=O)(=O)c3ccccc3)c(=O)[nH]c2c1,.,.,.,7
O=C(CCl)N(c1ccccc1)c1c[nH]c2ccccc12,11,-9,1.1,98*
C=CCn1c(C)cc(C(=O)COc2ncnc3sccc23)c1C,13,58*,0.4,38
O=C(N[C@@H]1C/C=C\C[C@H](CC(=O)N(CCO)Cc2ccccc2)C(=O)NC[C@@H](c2ccccc2)OC1=O)OCC1c2ccccc2-c2ccccc21,.,.,.,8
Cc1ccc(/C=C/C(=O)Nc2ccc(N(C)C)cc2)o1,20,67*,0.3,18
COc1ccc(CN(C(=O)CSc2nnc(-c3ccccc3C)o2)c2ccc(F)cc2)cc1,28,-4,1,95*
CCCCCc1ccc(OCCCC[n+]2ccccc2)c(CCCCC)c1,24,-4,1,79*
CC(=O)NS(=O)(=O)c1ccc(NC(=O)C(C)NS(=O)(=O)/C=C/c2ccccc2)cc1 (centres undefined),.,.,.,-9
c1coc(CNc2nc(-c3ccncc3)cs2)c1,25,11,0.9,-17
O=C(Nc1cccc(/C=C/c2nc3ccccc3c(=O)[nH]2)c1)c1ccccc1Cl,17,.,.,24
